Active and inactive are the calls of the source. No cut-off for these calls is given here.

A short description of series [1]: Cmax in rat at 2 mg/kg, po. The format is ADME, organism-based. On the set-up: dose 2 mg/kg, route oral. The conditions noted are these: in vivo. Summed up:
(§1)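 Oral doses given as a suspension in aqueous 1% Tween 80 in 1% methylcellulose; IV doses formulated in 10% N,N-dimethylacetamide, 10% ethanol, 30% propylene glycol, 50% sterile water. Animals per species: mouse n = 2 (plasma from two mice at each time point), rat n = 2, dog n = 3, cynomolgus monkey n = 3.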

Series [2] has as its system GPR40 (hamster, Mesocricetus auratus). Nature of the series: Agonist activity at hamster GPR40 in presence of 0.01% human serum albumin.
For series [3], the target named is Free fatty acid receptor 1 (Macaca fascicularis, UniProt Q76JV1). Nature of the series: Agonist activity at cynomolgus monkey GPR40 in presence of 0.01% human serum albumin relative to AMG 837.
For series [4], the target named is Free fatty acid receptor 1 (Mus musculus) (UniProt Q76JU9). The series can be described thus: Agonist activity at mouse GPR40 in presence of 0.01% human serum albumin.
A short description of series [5]: Oral bioavailability in rat at 2 mg/kg. The conditions noted are these: in vivo. It is filed as ADME, organism-based. In short, it runs like this:
as §1

The target of series [6] is Free fatty acid receptor 1 (Rattus norvegicus) (UniProt Q8K3T4). The series can be described thus: Agonist activity at rat GPR40 in presence of 0.01% human serum albumin relative to AMG 837.
The target of series [7] is Free fatty acid receptor 1 (Homo sapiens, UniProt O14842). The series can be described thus: Partial agonist activity at human GPR40 expressed in CHO cells measured over 20 secs interval by luminometric analysis in presence of 100% human serum. It is filed as cell-based. In short, it runs like this:
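Aequorin chemiluminescence read-out of calcium flux in a CHO line stably transfected with human GPR40, giving EC50. Run in buffer containing 0.01% human serum albumin, or in 100% human serum to test activity with plasma proteins present.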

The nature of series [8]: Half life in mouse at 1 mg/kg, iv. The format is ADME, organism-based. The conditions noted are these: in vivo. In short, it runs like this: as §1
The nature of series [9]: Cmax in dog at 2 mg/kg, po. The format is ADME, organism-based, Canis lupus familiaris. More on the design: dose 2 mg/kg, route oral. The note with it: in vivo. Summed up:
as §1

In series [10] the target is T1, Peroxisome proliferator-activated receptor delta (Homo sapiens) (UniProt Q03181).
T1 sequence (whole entry): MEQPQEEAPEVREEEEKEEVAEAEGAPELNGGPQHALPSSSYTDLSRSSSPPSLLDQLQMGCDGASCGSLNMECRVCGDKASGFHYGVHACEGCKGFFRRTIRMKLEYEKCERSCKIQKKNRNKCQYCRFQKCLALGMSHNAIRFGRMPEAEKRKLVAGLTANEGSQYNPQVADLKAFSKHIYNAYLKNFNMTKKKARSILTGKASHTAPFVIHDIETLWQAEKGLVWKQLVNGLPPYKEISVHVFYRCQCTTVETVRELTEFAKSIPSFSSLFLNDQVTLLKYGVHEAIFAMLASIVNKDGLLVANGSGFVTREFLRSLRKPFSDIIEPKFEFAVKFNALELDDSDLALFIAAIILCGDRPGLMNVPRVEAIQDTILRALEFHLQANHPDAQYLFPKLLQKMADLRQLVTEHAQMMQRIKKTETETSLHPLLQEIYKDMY
The series can be described thus: Activity at PPARdelta (unknown origin) by cell based assay.

Series [11] concerns Pancreatic islet. The series can be described thus: Induction of insulin release in human pancreatic islets. It is filed as functional.

Free fatty acid receptor 1 (Mus musculus), sequence (Q76JU9 whole entry): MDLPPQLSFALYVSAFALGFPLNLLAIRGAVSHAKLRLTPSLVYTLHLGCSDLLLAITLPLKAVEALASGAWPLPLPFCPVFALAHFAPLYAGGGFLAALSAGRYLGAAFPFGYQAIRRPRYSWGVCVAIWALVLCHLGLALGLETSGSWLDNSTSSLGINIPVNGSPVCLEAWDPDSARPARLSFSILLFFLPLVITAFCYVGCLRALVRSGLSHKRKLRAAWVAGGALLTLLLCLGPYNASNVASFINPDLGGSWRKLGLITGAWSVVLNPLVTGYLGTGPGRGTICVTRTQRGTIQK
Free fatty acid receptor 1 (Macaca fascicularis, UniProt Q76JV1), sequence (Q76JV1 whole entry): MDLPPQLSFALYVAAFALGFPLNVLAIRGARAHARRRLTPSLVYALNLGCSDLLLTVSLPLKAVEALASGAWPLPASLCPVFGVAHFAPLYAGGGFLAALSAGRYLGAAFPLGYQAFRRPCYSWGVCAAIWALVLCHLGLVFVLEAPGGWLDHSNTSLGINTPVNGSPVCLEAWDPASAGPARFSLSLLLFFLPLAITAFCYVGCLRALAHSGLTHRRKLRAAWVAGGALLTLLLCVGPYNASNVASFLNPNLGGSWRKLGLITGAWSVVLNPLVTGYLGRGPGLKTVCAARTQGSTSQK
Free fatty acid receptor 1 (Rattus norvegicus), sequence (Q8K3T4 whole entry): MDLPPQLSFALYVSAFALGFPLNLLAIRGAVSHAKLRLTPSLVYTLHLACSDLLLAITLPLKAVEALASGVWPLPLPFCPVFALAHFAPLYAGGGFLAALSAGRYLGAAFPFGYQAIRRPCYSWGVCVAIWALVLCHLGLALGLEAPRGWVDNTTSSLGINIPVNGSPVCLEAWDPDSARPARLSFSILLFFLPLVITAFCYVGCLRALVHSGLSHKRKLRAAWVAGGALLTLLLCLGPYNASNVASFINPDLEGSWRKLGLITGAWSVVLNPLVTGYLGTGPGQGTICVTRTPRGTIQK
Free fatty acid receptor 1 (Homo sapiens, UniProt O14842), sequence (O14842 whole entry): as the sequence (Q76JV1 whole entry) above, with A10G, R31T, R36L, G83A, A88F, V143G, H211R, N250Y, S296G, T297K counted along it

Turning to `Cc1cc(Cl)ccc1-c1cccc(COc2ccc([C@H](CC(=O)O)c3nccn3C)cc2)c1`, the maximum concentration (Cmax) was 770 nM in [1] and 4400 nM in series [9]. For the same molecule, the outcome in [2], in [4] and in [10] was inactive. Further, the concentration for a half-maximal effect (EC50) in [3] was 0.029 µM; in series [7] it was 10 µM. In [5], this molecule showed a bioavailability of 43%. Further, in series [6], the maximal response (Emax) was 41%. The half-life in [8] is 1.5 h. Besides, in series [11], the result was Active.
